The text below walks through data of ChEMBL document CHEMBL4411315, “Discovery of Novel Dual Histone Deacetylase and Mammalian Target of Rapamycin Target Inhibitors as a Promising Strategy for Cancer Therapy” (J Med Chem, 2019).

Molecules are shown by their SMILES. pIC50: −log10 of the molar value.

The pIC50 is the IC50 on a negative log10 scale, so that one unit is a factor of ten. One may read the inhibition as the change of the read-out against control, counted positive when it falls.

One test concerns HCT-116. As to the kind of experiment: Antiproliferative activity against human HCT116 cells after 72 hrs by MTT assay. Type of test: functional, cell-based. The settings on record: HCT-116, 72 h. In general terms: Tetrazolium dyes change colour on reduction, which living cells bring about.
In the next test the test system is Raji. In words: Antiproliferative activity against human Raji cells after 72 hrs by MTT assay. In kind it is functional, cell-based. The procedure, abridged: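 Log-phase cells were plated at 10000-15000 per well and exposed to serial concentrations after 24 h for 72 h. Read-out was MTT for 1-3 h, then 20% SDS overnight and absorbance at 570 nm. IC50 was calculated from growth versus untreated control, as mean ± SEM of at least three independent experiments.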

For the next test, the system named is MCF7. As to the kind of experiment: Antiproliferative activity against human MCF7 cells after 72 hrs by MTT assay. Type of test: functional, cell-based. Particulars: MCF7, 72 h.
Another test deals with MM1.S. In words: Antiproliferative activity against human MM1S cells after 72 hrs by MTT assay. Type of test: functional, cell-based.
In test [1] the target is T1, PI3-kinase p110-alpha/p85-alpha (Homo sapiens) (UniProt P27986+P42336). In words: Inhibition of recombinant human full length N-terminal His-tagged/untagged p110alpha/p85alpha expressed in baculovirus expression system at 500 nM using PIP2 as substrate after 1 hr by Kinase-Glo reagent-based assay relative to control. (Kinase-Glo measures the ATP left after a reaction by luminescence.)

The target of test [2] is T2, Serine/threonine-protein kinase mTOR (Homo sapiens, UniProt P42345). In words: Inhibition of recombinant N-terminal FLAG-tagged human mTOR (1362 to end residues) at 500 nM using ULight-4E-BP1 (Thr37/46) peptide as substrate after 1 hr by fluorescence assay relative to control.
The next test deals with Histone deacetylase 1 (Homo sapiens, UniProt Q13547). In words: Inhibition of recombinant full length HDAC1 (unknown origin) using Ac-peptide-AMC as substrate preincubated for 15 mins followed by substrate addition and measured after 1 hr by fluorescence assay.
Chain of Histone deacetylase 1 (Q13547 whole entry): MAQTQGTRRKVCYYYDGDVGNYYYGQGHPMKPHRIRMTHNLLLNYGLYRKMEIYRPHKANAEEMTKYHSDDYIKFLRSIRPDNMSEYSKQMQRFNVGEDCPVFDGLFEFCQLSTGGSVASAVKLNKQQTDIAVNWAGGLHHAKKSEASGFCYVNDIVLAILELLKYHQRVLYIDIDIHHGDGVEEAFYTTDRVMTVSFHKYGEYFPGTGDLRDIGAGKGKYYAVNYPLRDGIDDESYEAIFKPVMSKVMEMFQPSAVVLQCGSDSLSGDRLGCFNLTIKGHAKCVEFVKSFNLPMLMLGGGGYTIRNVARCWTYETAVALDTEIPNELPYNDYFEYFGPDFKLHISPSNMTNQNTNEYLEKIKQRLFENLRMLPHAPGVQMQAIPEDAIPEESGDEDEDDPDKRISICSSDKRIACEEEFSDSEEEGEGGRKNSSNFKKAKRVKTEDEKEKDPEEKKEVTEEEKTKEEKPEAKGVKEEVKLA
The next test deals with Histone deacetylase 2 (Homo sapiens, UniProt Q92769). In words: Inhibition of recombinant full length human HDAC2 expressed in baculovirus expression system using Ac-peptide-AMC as substrate preincubated for 15 mins followed by substrate addition and measured after 1 hr by fluorescence assay.
Chain of Histone deacetylase 2 (Q92769 whole entry): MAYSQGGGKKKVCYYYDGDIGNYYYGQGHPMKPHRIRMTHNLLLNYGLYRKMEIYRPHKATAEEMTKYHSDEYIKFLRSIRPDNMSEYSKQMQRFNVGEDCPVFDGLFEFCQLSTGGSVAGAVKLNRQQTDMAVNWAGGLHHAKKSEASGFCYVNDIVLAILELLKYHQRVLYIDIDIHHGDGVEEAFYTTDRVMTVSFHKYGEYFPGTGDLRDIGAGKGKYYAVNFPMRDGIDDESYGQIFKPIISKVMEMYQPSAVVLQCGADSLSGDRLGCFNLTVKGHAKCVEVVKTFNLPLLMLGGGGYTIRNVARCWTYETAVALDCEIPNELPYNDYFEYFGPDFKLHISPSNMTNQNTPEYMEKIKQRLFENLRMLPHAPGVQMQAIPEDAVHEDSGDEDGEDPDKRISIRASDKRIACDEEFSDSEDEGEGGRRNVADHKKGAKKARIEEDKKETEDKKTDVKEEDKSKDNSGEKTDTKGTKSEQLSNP
A further test concerns the target Histone deacetylase 3 (Homo sapiens, UniProt O15379). In words: Inhibition of recombinant full length HDAC3 (unknown origin) using Ac-peptide-AMC as substrate preincubated for 15 mins followed by substrate addition and measured after 1 hr by fluorescence assay.
The target in a further test is Histone deacetylase 8 (Homo sapiens, UniProt Q9BY41). As to the kind of experiment: Inhibition of recombinant full length C-terminal His-tagged human HDAC8 expressed in baculovirus expression system using Ac-peptide-AMC as substrate preincubated for 15 mins followed by substrate addition and measured after 1 hr by fluorescence assay.
Chain of Histone deacetylase 8 (Q9BY41 whole entry): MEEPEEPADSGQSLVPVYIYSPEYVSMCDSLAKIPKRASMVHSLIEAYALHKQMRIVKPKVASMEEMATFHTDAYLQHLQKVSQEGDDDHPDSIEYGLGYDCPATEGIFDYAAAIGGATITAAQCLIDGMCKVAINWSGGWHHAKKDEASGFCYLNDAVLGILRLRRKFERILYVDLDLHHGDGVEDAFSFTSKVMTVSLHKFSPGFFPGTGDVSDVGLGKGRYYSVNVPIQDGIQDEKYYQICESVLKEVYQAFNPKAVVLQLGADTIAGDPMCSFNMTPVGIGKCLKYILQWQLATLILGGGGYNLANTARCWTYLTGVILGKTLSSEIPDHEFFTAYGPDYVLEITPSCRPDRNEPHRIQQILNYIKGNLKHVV
Test [3] deals with Protein deacetylase HDAC6 (Homo sapiens, UniProt Q9UBN7). As to the kind of experiment: Inhibition of recombinant full length HDAC6 (unknown origin) using Ac-peptide-AMC as substrate preincubated for 15 mins followed by substrate addition and measured after 1 hr by fluorescence assay.
Chain of Protein deacetylase HDAC6 (Q9UBN7 whole entry): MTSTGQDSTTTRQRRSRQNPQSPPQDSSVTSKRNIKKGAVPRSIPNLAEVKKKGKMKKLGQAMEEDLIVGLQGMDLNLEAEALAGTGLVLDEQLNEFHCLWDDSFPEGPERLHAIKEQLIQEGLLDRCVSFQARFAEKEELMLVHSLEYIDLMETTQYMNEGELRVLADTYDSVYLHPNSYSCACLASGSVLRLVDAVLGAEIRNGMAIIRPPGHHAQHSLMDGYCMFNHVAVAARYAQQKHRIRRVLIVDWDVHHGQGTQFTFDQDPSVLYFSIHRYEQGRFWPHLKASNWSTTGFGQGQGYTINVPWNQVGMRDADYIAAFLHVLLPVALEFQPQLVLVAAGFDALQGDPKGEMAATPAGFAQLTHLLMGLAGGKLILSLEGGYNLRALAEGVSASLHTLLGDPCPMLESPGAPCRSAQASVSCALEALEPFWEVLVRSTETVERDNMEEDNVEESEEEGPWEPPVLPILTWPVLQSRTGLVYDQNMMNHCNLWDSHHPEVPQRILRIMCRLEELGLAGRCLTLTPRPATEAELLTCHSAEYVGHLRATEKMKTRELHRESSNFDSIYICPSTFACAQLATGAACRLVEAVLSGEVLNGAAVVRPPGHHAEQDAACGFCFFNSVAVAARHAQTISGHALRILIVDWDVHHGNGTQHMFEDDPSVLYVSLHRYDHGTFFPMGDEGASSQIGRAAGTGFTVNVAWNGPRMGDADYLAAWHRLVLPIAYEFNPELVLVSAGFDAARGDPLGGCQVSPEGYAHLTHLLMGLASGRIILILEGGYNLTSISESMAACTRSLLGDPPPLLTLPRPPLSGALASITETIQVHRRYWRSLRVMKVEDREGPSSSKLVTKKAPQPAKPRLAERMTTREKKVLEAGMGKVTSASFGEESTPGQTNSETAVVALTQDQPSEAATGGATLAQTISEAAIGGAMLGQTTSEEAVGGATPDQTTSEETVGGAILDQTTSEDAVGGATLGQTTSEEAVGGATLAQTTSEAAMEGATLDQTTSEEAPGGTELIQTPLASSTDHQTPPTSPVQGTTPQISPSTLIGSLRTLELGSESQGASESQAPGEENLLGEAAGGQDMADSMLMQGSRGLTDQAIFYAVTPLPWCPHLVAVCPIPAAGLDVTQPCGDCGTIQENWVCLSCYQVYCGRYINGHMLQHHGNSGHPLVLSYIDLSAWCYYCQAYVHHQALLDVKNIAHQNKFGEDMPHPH
Test [4] addresses Polyamine deacetylase HDAC10 (Homo sapiens, UniProt Q969S8). In words: Inhibition of recombinant full length N-terminal FLAG-tagged human HDAC10 expressed in baculovirus infected sf9 cells using Ac-peptide-AMC as substrate preincubated for 15 mins followed by substrate addition and measured after 1 hr by fluorescence assay.
In test [5] the target is T2, Serine/threonine-protein kinase mTOR. As to the kind of experiment: Inhibition of recombinant N-terminal FLAG-tagged human mTOR (1362 to end residues) using ULight-4E-BP1 (Thr37/46) peptide as substrate after 1 hr by fluorescence assay. An outline of the steps: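 mTOR enzyme, ATP, compound and ULight-4E-BP1 (Thr37/46) peptide in kinase buffer were incubated 1 h at room temperature. EDTA quench plus Eu-anti-phospho-4E-BP1 antibody was added and equilibrated 1 h. TR-FRET was read at excitation 320 or 340 nm and emission 665 nm. Curves were fitted, and values are means of at least two experiments.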

A further test relates to MV4-11. In words: Antiproliferative activity against human MV4-11 cells after 72 hrs by MTT assay. The settings on record: MV4-11, 72 h. Type of test: functional, cell-based.
In another test the test system is OCI-AML2. As to the kind of experiment: Antiproliferative activity against human OCI-AML2 cells after 72 hrs by MTT assay. Type of test: functional, cell-based. Particulars: OCI-AML2, 72 h.
A further test relates to OCI-AML-3. As to the kind of experiment: Antiproliferative activity against human OCI-AML3 cells after 72 hrs by MTT assay. In kind it is functional, cell-based. Particulars: OCI-AML-3, 72 h.
Test [6] addresses T1, PI3-kinase p110-alpha/p85-alpha (Homo sapiens). In words: Inhibition of recombinant human full length N-terminal His-tagged/untagged p110alpha/p85alpha expressed in baculovirus expression system at 1000 nM using PIP2 as substrate after 1 hr by Kinase-Glo reagent-based assay relative to control. An outline of the steps:
(§1)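 PI3Kα (p110α/p85α) incubated with PIP2 substrate and ATP in kinase buffer for 1 h at room temperature. Kinase-Glo reagent was then added for 15 min before luminescence read-out. Inhibition rate at 100 or 1000 nM is the mean of at least two experiments.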

Test [7] has the same target. In words: Inhibition of recombinant human full length N-terminal His-tagged/untagged p110alpha/p85alpha expressed in baculovirus expression system at 100 nM using PIP2 as substrate after 1 hr by Kinase-Glo reagent-based assay relative to control. The procedure, abridged:
as §1

Chain of Polyamine deacetylase HDAC10 (Q969S8 whole entry): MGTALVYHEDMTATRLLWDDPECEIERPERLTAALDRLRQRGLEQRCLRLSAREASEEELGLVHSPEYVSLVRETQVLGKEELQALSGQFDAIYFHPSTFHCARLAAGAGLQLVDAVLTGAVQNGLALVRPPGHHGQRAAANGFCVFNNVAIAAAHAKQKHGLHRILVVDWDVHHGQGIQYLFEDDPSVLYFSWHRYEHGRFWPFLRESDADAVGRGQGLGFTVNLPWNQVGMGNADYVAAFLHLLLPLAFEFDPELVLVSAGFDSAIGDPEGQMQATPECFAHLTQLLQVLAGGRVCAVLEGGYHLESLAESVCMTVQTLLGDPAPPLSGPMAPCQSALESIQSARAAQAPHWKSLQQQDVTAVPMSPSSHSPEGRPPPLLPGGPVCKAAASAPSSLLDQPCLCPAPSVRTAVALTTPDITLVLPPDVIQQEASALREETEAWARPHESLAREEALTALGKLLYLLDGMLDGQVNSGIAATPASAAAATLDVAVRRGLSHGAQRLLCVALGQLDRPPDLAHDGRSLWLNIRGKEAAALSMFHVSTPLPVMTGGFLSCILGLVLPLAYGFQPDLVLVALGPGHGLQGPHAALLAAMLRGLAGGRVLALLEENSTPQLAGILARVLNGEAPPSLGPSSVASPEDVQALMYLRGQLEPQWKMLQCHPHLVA
Chain of Histone deacetylase 3 (O15379 whole entry): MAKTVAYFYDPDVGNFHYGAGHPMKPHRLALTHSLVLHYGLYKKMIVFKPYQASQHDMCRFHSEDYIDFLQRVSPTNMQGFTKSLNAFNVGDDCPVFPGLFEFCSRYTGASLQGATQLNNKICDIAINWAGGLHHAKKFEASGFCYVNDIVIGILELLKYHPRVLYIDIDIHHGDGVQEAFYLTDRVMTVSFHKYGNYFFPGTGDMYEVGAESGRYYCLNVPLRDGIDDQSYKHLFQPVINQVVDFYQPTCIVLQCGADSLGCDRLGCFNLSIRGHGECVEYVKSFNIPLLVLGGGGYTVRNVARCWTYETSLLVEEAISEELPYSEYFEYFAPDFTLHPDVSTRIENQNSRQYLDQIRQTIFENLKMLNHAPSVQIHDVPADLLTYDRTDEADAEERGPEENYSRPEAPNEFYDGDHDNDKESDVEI

In the case of `Nc1ccc(-c2nc(N3CCOCC3)c3cnn(CCCCCCC(=O)NO)c3n2)cc1`, the negative logarithm of the IC50 (pIC50) was 8.15 in the test with HCT-116; 8.15 in the test with Raji; 7.20 in the test with MCF7; 7.72 in the test with MM1.S; 9.68 at Histone deacetylase 1; 8.80 at Histone deacetylase 2. The pIC50 at Histone deacetylase 3 was 8.38; on Histone deacetylase 8, 7.45; in test [3], 8.61; in test [4] it was 8.84; in test [5] it was 7.40. In addition, the inhibition stood at 16% in [1] and 95% in test [2].
As to `CN1CCN(C(=O)Nc2ccc(-c3nc(N4CCOCC4)c4cnn(CCCCCCC(=O)NO)c4n3)cc2)CC1`, the pIC50 in the test with HCT-116 was 7.08; with Raji, 7.15; with MM1.S it was 7.21; in test [5] it was 8.47; in the test on MV4-11, 8.15; in the test on OCI-AML2, 8.07. Moreover, the pIC50 with OCI-AML-3 was 7.45. Besides, the figures for the inhibition in [6] and in [7] were 98.1% and 52.7%, respectively.
For `O=C(CCCCCCn1ncc2c(N3CCOCC3)nc(-c3ccc(NC(=O)N4CCNCC4)cc3)nc21)NO`, the pIC50 is 6.96 in the test with HCT-116; 6.90 in the test with Raji; 6.90 in the test on MM1.S; 7.58 in the test with MV4-11; 7.48 in the test with OCI-AML2; 7.40 in the test with OCI-AML-3.
Regarding `O=C(CCCCCCn1ncc2c(N3CCOCC3)nc(-c3ccc(NC(=O)N4CCOCC4)cc3)nc21)NO`, the pIC50 in the test with HCT-116 was 7.00; in the test on Raji, 7.84; in the test with MM1.S it was 7.56; with MV4-11, 7.90; in the test on OCI-AML2, 7.54; with OCI-AML-3, 7.52.
As to `O=C(CCCCCCn1ncc2c(N3CCOCC3)nc(-c3ccc(NC(=O)N4CCSCC4)cc3)nc21)NO`, the pIC50 is 7.17 with HCT-116; 6.83 in the test with Raji; 7.41 in the test with MM1.S; 7.86 in the test with MV4-11; 7.77 in the test on OCI-AML2; 7.82 in the test with OCI-AML-3.
On to `CCN1CCN(C(=O)Nc2ccc(-c3nc(N4CCOCC4)c4cnn(CCCCCCC(=O)NO)c4n3)cc2)CC1`, for which the pIC50 in the test on HCT-116 is 7.37; in the test on Raji it was 7.46; in the test with MM1.S it was 7.28; in test [5], 8.51; with MV4-11, 8.23; with OCI-AML2 it was 8.40. This compound also had a pIC50 in the test with OCI-AML-3 of 8.10. Further, the values for the inhibition in test [6] and in test [7] were 83.4% and 69.3%, respectively.
